Experimental findings from the RNAGym collection of RNA variant scans (doi:10.1101/gad.245936.114) are described below.

This sample holds only a part of the variants without activity. Some results are limits rather than exact numbers.

First the molecules themselves.
B1: tRNA (parent)
chain: CUCUCGGUAGCCAAGUUGGUUUAAGGCGCAAGACUUUAAUUUAUCACUACGAAAUCUUGAGAUCGGGCGUUCGACUCGCCCCCGGGAGAUUUUUUCCUCGAGCAA

Variants of B1 are the subject of this series. The series can be described thus: nonsense suppression (GFP-seq) (ratio to wild type); higher = more function; SUP4oc tRNA, yeast GFP reporter sort-seq. The gist of the method:
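Yeast were grown in raffinose/galactose medium with 80 mg/L adenine, each strain bearing a genome-integrated ochre-suppressor tRNA variant from a ~3% random-mutation library, a galactose-driven GFP ochre reporter, and RFP. After sorting into GFP/RFP bins, every bin was sequenced on an Illumina platform at phred ≥30. The GFPSEQ value, a measure of nonsense suppression, is the weighted bin median GFP/RFP relative to the unmutated parent tRNA, using each variant's estimated cell share per bin as the weight. Only variants with ≥100 reads and ≥30 cells were included.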
In the case of CUCUCGGUAGCUAAGUUGGUUUAAGGCGCAAGACUUUAAUUUAUCACUACGAAAUCUUGAGAUCGGGCGUUCGACUCUCCCCCCGGAGAUUUUUUCCUCGAGCAA [C12U G78U G84C], the nonsense suppression is at most 0.026. With CUCUCGGUAGCUAAGUUGUUUUAAGGCGCAAGACUUUAAUUUAUCACUACGAAAUCCUGAGAUCGGGCGUUCGACUAGCCCCCGGGAGUUUUUUUCCUCGAGCAA [C12U G19U U57C C77A A89U], the nonsense suppression is at most 0.026.

For the variant CUCUCGGUAGCUAAGUUGGUUUAAAGCGCAAGACUUUAAUUUAUCACUACGAAAUCUUGAGAUCGGGCGUUCGGCUCGCCCCCGGGAGAUUUUUUCCUCGAGCAA [C12U G25A A74G], the nonsense suppression was at most 0.026. For the variant CUCUCGGUAGCUAAGUUGGUUUAAGGCGCAAGACUUUAAUUUAUCACUACGAAAUCUUGAUAUCGGGCGUUCGACUCGCCCCCGGGAGAUUUUUUCCUCGAGCAA [C12U G61U], the nonsense suppression worked out at 0.248. For the variant CUCUCGGUAGCUAAGGUGGUUUAAGGCGCAAGACUUUAAUUUAUCACUACGAAAUCUUGAGAUCGGGCGUUCGACUCGCCCCCGGGAGAUUUUUUCCUCGAGCAA [C12U U16G], the nonsense suppression was found to be 0.785. CUCUCGGUAGCUAAGCUGGUUUAAGGCGCAAGACUUUAAUUUAUCACUACGAAAUCUUGAGAUCGGGCGUUCGACUCGCCCCCGGGAGAUUUUUUCCUCGAGCAA [C12U U16C]: the nonsense suppression is 0.853.

On to CUCUCGGUAGCUAAGUCGGUUUAAGGCGCAAGACUUUAAUUUAUCACUACGAAAUCUUGAGAUCGGGCGUUCGACUCGCCCCCGGGAGAUUUUUUCCUCGAGCAA [C12U U17C], for which the nonsense suppression was found to be 0.212.

As to CUCUCGGUAGCUAAGUUGGUUUAAGGCGCAAGACUUUAAUUUAUCACUACGAAAUCUUGAGAUCGGGCGUUCGACUCGCCCUCGGGAGAUUUUUUCCUCGAGCAA [C12U C82U], the nonsense suppression was determined as 0.32.

Take CUCUCGGUAGCUAAGUUGGCUUAAGGCGCAAGACUUUAAUUUAUCACUACGAAAUCUUGAGAUCGGGCGUUCGACUCGCCCCCGGGAGAUUUUUUCCUCGAGCAA [C12U U20C]: the nonsense suppression was 0.177. In the case of CUCUCGGUAGCUAAGUUGGGUUAAGGCGCAAGACUUUAAUUUAUCACUACGAAAUCUUGAGAUCGGGCGUUCGACUCGCCCCCGGGAGAUUUUUUCCUCGAGCAA [C12U U20G], the nonsense suppression came to 0.455. Take CUCUCGGUAGCUAAGUUGGUUUAACGCGCAAGACUUUAAUUUAUCACUACGAAAUCGUGAGAUCGGGCGUUCGACUCGCCCCGGGGAGAUUUUUUCCUCGAGCAA [C12U G25C U57G C83G]: the nonsense suppression is at most 0.026.

In the case of CUCUCGGUAGCUAAGUUGGUUUAACGCGCAAGACUUUAAUUUAUCACUACGAAAUCUUGAGAUCGGGCGUUCGACUCGCCCCCGGGAGAUUUUUUCCUCGAGCAA [C12U G25C], the nonsense suppression came to 0.184. As to CUCUCGGUAGCUAAGUUGGUUUAAAGCGCAAGACUUUAAUUUAUCACUACGAAAUCUUGAGAUCGGGCGUUCGACUCGCCCCCGGGAGAUUUUUUCCUCGAGCAA [C12U G25A], the nonsense suppression is 1.19. For CUCUCGGUAGCUAAGUUGGUUUAAUGCGCAAGACUUUAAUUUAUCACUACGAAAUCUUGAGAUCGGGCGUUCGACUCGCCCCCGGGAGAUUUUUUCCUCGAGCAA [C12U G25U], the nonsense suppression turned out to be 0.192.

In the case of CUCUCGGUAGCUAAGCUGGUUUAAGGCACAAGACUUUAAUUUAUCACUACGAAAUCUUGAGAUCGGGCGUUCGACUCGCCCCCGGGAGAUUUUUUCCUCGAGCAA [C12U U16C G28A], the nonsense suppression stood at 0.295. CUCUCGGUAGCUAAGUUGGUUUAAGGCGCAAGACUUUAAUUUAUCACUACGAAAUCUUGAGAUCGGGCGUUCGACUCGCCCCCGUGAGAUUUUUUCCUCGAGCAA [C12U G85U]: the nonsense suppression was found to be 0.0919.

CUCUCGGUAGCUAAGUUGGUUUAAGGCGCAAGACUUUAAUUUAUCACUACGAAAUCUUGAGAUCGGGCGUUCGACUCGCCCCCGCGAGAUUUUUUCCUCGAGCAA [C12U G85C]: the nonsense suppression was determined as 0.111.

Consider CUCUCGGUAGCUAAGUUGGUUUAAAGCGCAAGACUUUAAUUUAUCACUACGAAAUCUUGACAUCGGGCGUUCGACUCGCCCCCGGGAGAUUUUUUCCUCGAGCAA [C12U G25A G61C], for which the nonsense suppression stood at 0.823. With CUCUCGGUAGCUAAGUUGGUUUAAGUCGCAAGACUUUAAUUUAUCACUACGAAAUCUUGAGAUCGGGCGUUCGACUCGCCCCCAGGAGAUUUUUUCCUCGAGCAA [C12U G26U G84A], the nonsense suppression is at most 0.026. Take CUCUCGGUAGCUAAGUUUGUUUAAGGCGCCAGACUUUAAUUUAUCACUACGAAAUCUUGAGAUCGGGCGUUCGACUCGCCCCCAGGAGCUUUUUUCCUCGAGCAA [C12U G18U A30C G84A A89C]: the nonsense suppression was at most 0.026. In the case of CUCUCGGUAGCUAAGUUGGUAUAAGGCGCAGGACUUUAAUUUAUCACUACGAAAUCUUGAGAUCGGGCGUUCGACUCGCCCCCGGGAGAUUUUUUCCUCGAGCAA [C12U U21A A31G], the nonsense suppression worked out at 0.214. Regarding CUCUCGGUAGCUAAGUUGGUUUAAGGCGCAAGACUUUAAUUUAUCACUACGAAAUCUUGAGAUCGGGCGUUCGACUCGCCCCCGGGAUAUUUUUUCCUCGAGCAA [C12U G88U], the nonsense suppression came out at 0.0717.

Turning to CUCUCGGUAGCUAAGUUGGUUUAAGGCGCAAGACUUUAAUUUAUCACUACGAAAUCUUGAGAUCGGGCGUUCGACUCACCCCCGGGAGAUUUUUUCCUCGAGCAA [C12U G78A], the nonsense suppression is 0.0268. As to CUCUCGGUAGCUAAGUUGGUUUAAGGCGCAAGACUUUAAUUUAUCACUACGAAAUCUUGAGAUCGGGCGUUCGACUCUCCCCCGGGAGAUUUUUUCCUCGAGCAA [C12U G78U], the nonsense suppression was determined as 0.0326. Consider CUCUCGGUAGCUAAGUUGGUUUAAGGCGCAAGACUUUAAUUUAUCACUACGAAAUCUUGAGAUCGGGCGUUCGACUCGCCCCCUGGAGAUUUUUUCCUCGAGCAA [C12U G84U], for which the nonsense suppression is 0.117.

For the variant CUCUCGGUAGCUAAGUUGGUUUAAGGCUCAAGACUUUAAUUUAUCACUACGAAAUCUUGAGAUCGGGCGUUCGACUCGCCCCCGGGAGAUUUUUUCCUCGAGCAA [C12U G28U], the nonsense suppression is 0.0705.

For the variant CUCUCGGUAGCUAAGUUGGUUUAAGGCACAAGACUUUAAUUUAUCACUACGAAAUCUUGAGAUCGGGCGUUCGACUCGCCCCCGGGAGAUUUUUUCCUCGAGCAA [C12U G28A], the nonsense suppression was 0.51.
